ERAP1 inh: human ERAP1 aminopeptidase inhibitors, primary screen, biochemical, single point, plate reader | recombinant ERAP1, Leu-AMC fluorescence, 60 min | 340,000 tested, 0.15% active | inhibition, % at 10.7 µM | AID 652197, 2013 | Endoplasmic reticulum aminopeptidase 1 (Homo sapiens), Q9NZ08;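 active means mean replicate inhibition of at least 30%, or all replicates individually reaching that 30% level; inactive means mean below 30% and not every replicate reaching it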;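 further: 0% = neutral control wells and 100% = L-leucinethiol positive control wells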
FGF22 binding: binders of human FGF22 protein, primary screen, FGF22 synaptogenesis inhibitor project, biophysical, thermal shift, single point. Fibroblast growth factor 22 (Homo sapiens), Q9HCT0. recombinant FGF22 thermal shift, SYPRO orange fluorescence; percent of sucrose octasulfate shift, DMSO zero. activity (Tm shift, normalised), % at 9.99 µM. 340,000 tested, 1.5% active. AID 651658, 2012;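 active means mean Tm shift, scaled 0 neutral to 100 positive control, at about 1.3% or above, every replicate too, limit read from the data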
Target sequence (Q9HCT0 whole entry, looked up): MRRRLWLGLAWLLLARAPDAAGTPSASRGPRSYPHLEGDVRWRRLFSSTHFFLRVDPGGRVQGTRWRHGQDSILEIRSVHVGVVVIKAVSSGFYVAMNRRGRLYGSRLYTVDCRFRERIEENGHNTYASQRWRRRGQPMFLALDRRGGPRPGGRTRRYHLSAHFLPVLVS
PGC1a acetyl inh: inhibitors of PGC1a acetylation signal, primary screen, cell-based, U2OS, AlphaScreen, inhibitor mode | AlphaScreen anti-acetyl-lysine; with virally co-expressed GCN5 acetyltransferase | inhibition, % at 15.6 µM | 350,000 tested, 0.17% active;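 active means every replicate shows inhibition of at least 40%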;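 further: 0% = neutral control wells and 100% = positive control wells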
FN deposition inh: inhibitors of fibronectin matrix deposition, primary screen, AH1F cells, Alexa488-fibronectin fluorescence, plate reader. AID 743247, 2014. AH1F fibroblasts, overnight. inhibition, % at 12.6 µM. 350,000 tested, 0.086% active;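 active means mean inhibition across replicates of 30% or more, regardless of how many single replicates reach that level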;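 further: positive control wells lacked labelled fibronectin entirely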
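Assay system: AH1F fibroblast monolayer, labelled fibronectin deposition. Amount: 10000 cells per well. Also added: labelled fibronectin 24 nM. Compound: single-point pinned compound. Incubation: cell attachment 1 h, compound and FN exposure overnight. Detection: fluorescence after three HBSS washes, excitation 485 nm, emission 525 nm. Read-out: inhibition of fibronectin deposition signal.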
SIRT5 block: SIRT5 desuccinylase inhibitors, primary screen, biochemical, fluorescence imaging, single point, set 5; Purified SirT5, succinyl-peptide AMC, trypsin-coupled fluorescence; inhibition, % at 15 µM; AID 652115, 2013; 330,000 tested, 1.1% active; NAD-dependent protein deacylase sirtuin-5, mitochondrial (Homo sapiens), Q9NXA8; in the data active means inhibition above about 15%
Target sequence (Q9NXA8 whole entry, looked up): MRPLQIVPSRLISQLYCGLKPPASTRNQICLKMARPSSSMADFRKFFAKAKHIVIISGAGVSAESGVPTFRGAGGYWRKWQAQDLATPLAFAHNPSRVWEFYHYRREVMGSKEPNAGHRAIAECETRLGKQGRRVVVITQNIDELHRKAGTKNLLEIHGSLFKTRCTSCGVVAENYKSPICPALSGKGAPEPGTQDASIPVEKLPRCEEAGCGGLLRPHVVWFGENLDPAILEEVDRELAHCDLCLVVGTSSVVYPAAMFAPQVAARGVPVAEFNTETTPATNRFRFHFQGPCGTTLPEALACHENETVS
The depositor's hits bear a star; x = no result given; ! = repeats disagree. The list is not random: actives were taken first. Their share in the collection is about 2.2%.

SMILES	ERAP1 inh	FGF22 binding	PGC1a acetyl inh	FN deposition inh	SIRT5 block
CO[C@H]1CN(C)C(=O)c2cc(NC(=O)C3CC3)ccc2OC[C@H](C)NC[C@@H]1C	-6.1	-0.6	3.4	4.9	5.0
C[C@H](CO)N1C[C@H](C)[C@@H](CN(C)C(=O)Nc2ccc(F)cc2)Oc2cc(/C=C/c3ccccc3)ccc2S1(=O)=O	0.3	0.5	6.9	16.0	16.3*
CN(C)Cc1cn(CC[C@H]2CC[C@H](NS(=O)(=O)c3ccccc3)[C@H](CO)O2)nn1	0.7	0.0	-0.4	x	33.2*
CCC(=O)NC(c1cccs1)c1cc([N+](=O)[O-])c2cccnc2c1O (stereo not given)	-0.3	-0.1	8.8	11.1	23.7*
CC(C)CC#Cc1ccc([C@@H]2[C@@H](CO)N3C(=O)CN(C(=O)CN4CCOCC4)C[C@@H]23)cc1	-2.4	x	-4.8	x	17.4*
C[C@H](NC(=O)C[C@H]1C=C[C@@H](NC(=O)CN2CCOCC2)[C@H](CO)O1)c1ccccc1	7.1	-0.3	x	1.7	-0.1
Cc1cc(=O)oc2c(CN3CCN(CCO)CC3)c(O)ccc12	40.2*	-0.1	x	-7.6	-130.2
O=C1CCCC/C1=C\Nc1ccc(Cl)cn1	x	x	-14.7	-1.9	x
O=C(/C=C/c1ccccc1Cl)Nc1ccccc1	-3.0	1.5*	-4.2	-0.7	5.7
CCOC(=O)Cc1ccc(NC(=O)c2cccc([N+](=O)[O-])c2)cc1	-0.5	-0.2	x	14.0	-4.0
CO[C@H]1CN(C)C(=O)c2cc(NC(=O)c3ccccc3)ccc2OC[C@H](C)N(C(=O)CN(C)C)C[C@@H]1C	-1.9	-0.1	-7.4	-2.4	-2.9
COc1ccc(NC(=O)Nc2ccc3c(c2)C(=O)N([C@H](C)CO)C[C@@H](C)[C@@H](CN(C)S(=O)(=O)c2ccc(Cl)cc2)O3)cc1	0.7	0.2	-4.2	x	6.0
O=C(O)c1ccccc1NS(=O)(=O)c1ccc(N/N=C/c2ccc(O)c(O)c2)c([N+](=O)[O-])c1	-23.9	-0.3	x	-11.3	20.7*
O=C(NNC(=O)c1cccc2ccccc12)c1cccc(F)c1	1.3	43.4*	4.1	1.5	x
COc1ccc(NC(=O)Nc2ccc3c(c2)CC(=O)N([C@H](C)CO)C[C@@H](C)[C@@H](CN(C)C(=O)Nc2cccc4ccccc24)O3)cc1	x	0.3	-0.8	x	x
COc1cc(C(=O)N[C@@H](C)C(=O)N2CCC3(CC2)NCCc2[nH]cnc23)cc(OC)c1OC	5.3	0.1	0.3	4.1	0.8
COc1cccc(S(=O)(=O)N(C)C[C@H]2Oc3cc(C4=CCCC4)ccc3S(=O)(=O)N([C@@H](C)CO)C[C@H]2C)c1	3.4	-0.2	-19.4	-0.9	21.3*
CN(C)CCCN(C(=O)c1ccc([N+](=O)[O-])s1)c1nc2cc3c(cc2s1)OCCO3	-3.9	-0.1	x	6.3	-1.0
COc1ccc(NC(=O)N(C)C[C@H]2Oc3ccc(NC(=O)Cc4ccccc4)cc3C(=O)N([C@H](C)CO)C[C@H]2C)cc1	x	x	1.3	-1.7	x
O=C(NC(=S)Nc1nc(-c2ccccc2)cs1)c1cccnc1	10.2	43.4*	8.6	-4.0	0.0
COc1ccc(-c2csc(CCn3nc(C)cc3C)n2)cc1OC	-5.5	0.3	4.8	37.2*	0.3
Cc1c(O)ccc2c(CN3CCN(CCO)CC3)cc(=O)oc12	x	x	x	-5.6	x
O=C(Nc1ccccc1N1CCCC1)c1ccc([N+](=O)[O-])cc1Cl	2.3	43.9*	x	-1.8	1.7
C[C@H](CO)N1C[C@H](C)[C@@H](CN(C)C(=O)Nc2ccc3c(c2)OCO3)OCc2cnnn2CCCC1=O	-0.3	0.0	-7.6	-5.9	2.3
Cn1c(=O)cc(SCC(=O)N2CCN(C3CCCCC3)CC2)c2ccccc21	-5.7	0.1	32.0	1.9	16.8*
SMILES	ERAP1 inh	FGF22 binding	PGC1a acetyl inh	FN deposition inh	SIRT5 block
O=C(Nc1cccnc1Cl)c1ccc(=O)oc1	2.1	-0.1	x	6.2	44.1*
Cc1ccc(S(=O)(=O)N2[C@@H](c3ccc(C(C)(C)C)cc3)C(C(=O)O)=CC[C@H]2c2ccc(C(C)C)cc2)cc1	x	-0.2	8.9	x	28.1*
C[C@@H]1CN([C@H](C)CO)C(=O)c2cc(NS(=O)(=O)c3cccs3)ccc2O[C@@H]1CN(C)S(=O)(=O)c1ccc(Cl)cc1	0.0	-0.5	-3.3	12.7	5.3
Cc1ccc(NS(=O)(=O)c2ccc3c(c2)N(C)CCO3)cc1	-4.0	-0.5	x	-6.1	21.8*
COc1cccc(S(=O)(=O)N(C)C[C@@H]2Oc3cc(C#CCC(C)C)ccc3S(=O)(=O)N([C@H](C)CO)C[C@H]2C)c1	1.4	0.9	4.0	9.4	8.9
O=C(O)c1ccc(Cn2c(SCc3cc(=O)n4cc(Br)ccc4n3)nc3ccsc3c2=O)cc1	-16.1	43.4*	x	-4.7	-4.3
Fc1cccc(CN2C[C@@H]3N[C@H](C2)[C@@H]3c2ccc(-c3cccc(F)c3)cc2)c1	-2.0	x	99.2*	1.6	6.5
COc1ccccc1S(=O)(=O)N(C)C[C@@H]1Oc2cc(C#CCC(C)C)ccc2S(=O)(=O)N([C@@H](C)CO)C[C@@H]1C	-6.5	x	0.4	x	27.8*
C[C@H](CO)N1C[C@H](C)[C@H](CN(C)Cc2ccc(C(=O)Nc3ccccc3N)cc2)Oc2ccc(NS(=O)(=O)c3ccccc3)cc2C1=O	-1.7	-0.1	-3.7	x	12.7
COc1ccc(C(CC(=O)Nc2ncccc2C)N2Cc3ccccc3C2=O)cc1 (stereo not given)	-4.4	0.3	-12.6	-2.2	-0.3
C[C@@H]1CN([C@@H](C)CO)C(=O)Cc2cc(NS(=O)(=O)c3cn(C)cn3)ccc2O[C@@H]1CN(C)S(=O)(=O)c1ccc(F)cc1	-3.7	0.1	19.8	x	4.1
CCCS(=O)(=O)N1CCCC(C(=O)NCc2ccc(C)cc2)C1 (stereo not given)	x	x	7.1	x	x
C[C@@H]1CCCCO[C@H](CN(C)Cc2ccc(Cl)c(Cl)c2)[C@@H](C)CN([C@H](C)CO)C(=O)c2cc(NC(=O)c3ccncc3)ccc2O1	-3.0	-0.2	9.2	-3.9	0.3
Cc1ccc(S(=O)(=O)N2[C@@H](c3ccc(C(C)(C)C)cc3)C(C(=O)O)=CC[C@H]2c2ccc(Cl)cc2)cc1	2.2	40.7	-14.0	-17.3	16.2*
O=C1N/C(=N\S(=O)(=O)Cc2ccccc2)S/C1=C/c1cccc([N+](=O)[O-])c1	2.7	1.3	-1.9	-9.8	2.8
C[C@H]1CN([C@@H](C)CO)C(=O)c2cccc(NC(=O)C3CC3)c2O[C@H]1CN(C)S(=O)(=O)c1cn(C)cn1	-2.6	-0.2	8.7	x	-0.1
COc1cccc(NC(=O)N(C)C[C@@H]2Oc3cc(C#Cc4ccccc4)ccc3S(=O)(=O)N([C@H](C)CO)C[C@H]2C)c1	-1.5	-0.2	-8.3	22.2	19.3*
C[C@H]1CCCCO[C@@H](CN(C)Cc2ccc(C(F)(F)F)cc2)[C@@H](C)CN([C@@H](C)CO)C(=O)c2cc(NS(=O)(=O)c3cccs3)ccc2O1	-2.2	-0.7	-5.6	x	13.7

Assay outcomes (PubChem BioAssay)
